The test system of experiment [1] is Rattus norvegicus. Kind of experiment: Antidiabetic activity in hyperglycemic normal Wistar rat assessed as reduction of serum glucose level at 10 mg/kg, po up to 180 mins by glucose oxidase method. The format is functional, organism-based. Also on record: dose 10 mg/kg. The method in brief: (§1)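 Male Wistar rats (180–210 g), fasted 16 h, given glucose 4 g/kg (8.9 M) plus compound 10 mg/kg in corn oil by oral gavage (0.5 mL); vehicle-treated and glucose-only controls. Tail-vein blood centrifuged, serum glucose by glucose oxidase before and at 15, 30, 60, 180 min. Lowering expressed versus hyperglycemic control; mean ± S.E.M., n = 8.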

In experiment [2] the test system is Rattus norvegicus. The experiment is described as follows: Antidiabetic activity in hyperglycemic normal Wistar rat assessed as reduction of serum glucose level at 10 mg/kg, po after 30 mins by glucose oxidase method relative to control. It is filed as functional. Also on record: scale not given: the % may be the effect or the level left. The method in brief: as §1

The subject of experiment [3] is Rattus norvegicus. The experiment is described as follows: Antidiabetic activity in hyperglycemic normal Wistar rat assessed as reduction of serum glucose level at 10 mg/kg, po after 15 mins by glucose oxidase method relative to control. On the set-up: scale not given: the % may be the effect or the level left. The format is functional. The method in brief: as §1

Experiment [4] has as its system Rattus norvegicus. The experiment is described as follows: Antidiabetic activity in hyperglycemic normal Wistar rat assessed as potentiation of glucose-induced serum insulin level at 10 mg/kg, po after 30 mins by ELISA relative control. The format is functional. The method in brief:
(§2)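 Male Wistar rats (180–210 g), fasted 16 h, orally loaded with glucose 4 g/kg plus compound 10 mg/kg in corn oil by gavage; euglycemic and hyperglycemic control groups. Serum insulin by rat insulin ELISA (range 0.2–10 ng/mL; intra/inter-assay CV 3.22/6.95), absorbance 450 nm against standard curve. Increase versus hyperglycemic control at matched times; mean ± SEM, n = 8.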
On the technique in general: An ELISA detects its analyte on a solid surface through an enzyme-linked reagent.

Experiment [5] relates to Rattus norvegicus. The experiment is described as follows: Antidiabetic activity in hyperglycemic normal Wistar rat assessed as potentiation of glucose-induced serum insulin level at 10 mg/kg, po by ELISA relative control. It is filed as functional, organism-based. On the set-up: dose 10 mg/kg. The method in brief: as §2
Experiment [6] has as its system Rattus norvegicus. The experiment is described as follows: Antidiabetic activity in hyperglycemic normal Wistar rat assessed as potentiation of glucose-induced serum insulin level at 10 mg/kg, po after 60 mins by ELISA relative control. The format is functional. Summed up:
as §2

For experiment [7], the system named is Rattus norvegicus. The experiment is described as follows: Antidiabetic activity in hyperglycemic normal Wistar rat assessed as reduction of serum glucose level at 10 mg/kg, po after 60 mins by glucose oxidase method relative to control. The format is functional. Also on record: scale not given: the % may be the effect or the level left. The method in brief:
as §1

For nine molecules, Activity results are on record in ChEMBL document CHEMBL1157020, “Antihyperglycemic activity of naphthylchalcones” (2010).

Activity calls are given as the source filed them. The rule behind the calls is not given here.

As to `O=C(/C=C/c1ccc2ccccc2c1)c1ccc2ccccc2c1`, the outcome in the experiment with Rattus norvegicus [1] was inactive.

`O=C(/C=C/c1cccc2ccccc12)c1cccc([N+](=O)[O-])c1`: the Activity is on record as 32% in the experiment on Rattus norvegicus [2] and 18% with Rattus norvegicus [3].

For the molecule `O=C(/C=C/c1cccc([N+](=O)[O-])c1)c1ccc2ccccc2c1`, the outcome in the experiment with Rattus norvegicus [1] was Active. Also, the values for the Activity with Rattus norvegicus [4], in the experiment with Rattus norvegicus [5] and in the experiment on Rattus norvegicus [6] were 48%, “Dose-dependent effect” and 88%, respectively.

Consider `O=C(/C=C/c1ccc([N+](=O)[O-])cc1)c1ccc2ccccc2c1`, for which the outcome with Rattus norvegicus [1] was inactive.

Take `O=C(/C=C/c1cccc2ccccc12)c1ccc([N+](=O)[O-])cc1`: the Activity with Rattus norvegicus [2] was found to be 21%; with Rattus norvegicus [3], 17%.

Consider `O=C(/C=C/c1ccc2ccccc2c1)c1cccc([N+](=O)[O-])c1`, for which the Activity in the experiment on Rattus norvegicus [2] was 25%; with Rattus norvegicus [3], 24%; in the experiment on Rattus norvegicus [7] it was 14%.

Take `O=C(/C=C/c1ccc2ccccc2c1)c1ccc([N+](=O)[O-])cc1`: the Activity with Rattus norvegicus [2] is 25%; in the experiment on Rattus norvegicus [3], 22%; with Rattus norvegicus [4], 27%; in the experiment on Rattus norvegicus [5] it was “Dose-dependent effect”; with Rattus norvegicus [6] it was 104%; with Rattus norvegicus [7], 19%.

As for `O=C(/C=C/c1ccc2ccccc2c1)c1ccccc1[N+](=O)[O-]`, the result in the experiment on Rattus norvegicus [1] was inactive.

For `O=C(/C=C/c1ccc2ccccc2c1)c1ccccc1`, the result with Rattus norvegicus [1] was inactive.
